# Measurements from different studies.
# Lines come from different studies, so protocols differ.
# Sample: plasma
SMILES,test system,setting,AUC(0-inf) [ng·h/mL]
COCCOC(=O)C1=C(C)NC(C)=C(C(=O)OC(C)C)C1c1cccc([N+](=O)[O-])c1 (centres unmarked),male Sprague-Dawley rat,"oral, 12 mg/kg",502
COc1ccc2c(Cc3ccccc3F)c3n(c(=O)c2c1OC)CCc1cc2c(cc1-3)OCO2,rat,"intravenous, 5 mg/kg",22700
COc1cc2c3c(n(CCCN4CCOCC4)c(=O)c2cc1OC)-c1cc2c(cc1C3=O)OCO2,male Fischer 344 rat,"intravenous, 12 mg/m², single dose",232
CNCc1cc(-c2ccccc2F)n(S(=O)(=O)c2cccnc2)c1,Sprague-Dawley rat,"oral, 10 mg/kg",645
Oc1c(Br)cc(Cl)c2cccnc12,Sprague-Dawley rat,"subcutaneous, 10 mg/kg",5300
COc1nc(-c2cc(C)c(N[C@@H](C)c3cc(F)cc(F)c3)nn2)ccc1-n1cnc(C)c1,male Sprague-Dawley rat,"oral, 5 mg/kg, single dose",31900
Cc1c(-c2ccccc2)cccc1N1C(=O)c2cc(CN[C@H](C(=O)O)C(C)O)c(OCc3cccc(C#N)c3)cc2C1=O (some centres unmarked),Sprague-Dawley rat,"intravenous, 5 mg/kg",3260
Oc1cc(O)cc(-c2cc3ccc(O)cc3o2)c1,male rat,"intravenous, 5 mg/kg",932
CCc1cc(OC)c2nccc(N3CCc4c(cc(Cn5ccnc5)cc4-c4cn(C)nc4C(F)(F)F)C3=O)c2c1,male Sprague-Dawley rat,"oral, 50 mg/kg",10300
CCOC(=O)[C@@]12C[C@@H]1[C@@H](n1ccc3c(NC)nc(C#Cc4ccc(Cl)s4)nc31)[C@H](O)[C@@H]2O,male Sprague-Dawley rat,"oral, 10 mg/kg",371
CCc1cc(C(=O)NC)c2nccc(N3CCc4c(cc(Cn5ccnc5)cc4-c4cn(C)nc4C(F)(F)F)C3=O)c2c1,male Sprague-Dawley rat,"oral, 50 mg/kg, single dose",11100
CNC(=O)c1c(C)oc2cc(Oc3ncnc4cc(OC)c(OC)cc34)ccc12,Sprague-Dawley rat,"oral, 1 mg/kg, single dose",6270
O=C(Nc1cc(F)c(F)c(F)c1)c1ccc(F)c(S(=O)(=O)NCc2cccc(B(O)O)c2)c1,male Sprague-Dawley rat,"intravenous, 2 mg/kg",246
COc1ccc2c(=O)n(C)c(-c3ccccc3)nc2c1,male Sprague-Dawley rat,"intravenous, 2 mg/kg",857
